# RGS4 pot: RGS4 potentiators or activators, primary screen, cell-based, HEK293 M3R inducible RGS4, calcium flux; carbachol calcium flux Fluo4; active compounds read low; B-score at 10 µM; 0.92% of 310,000 active; AID 463111, 2010;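 active = B-score of the integrated calcium signal more than 4 SD below the library mean, with starting fluorescence not abnormally high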;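 also: negative B-score means reduced calcium response which marks RGS4 activation or potentiation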
#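 Assay system: HEK293 FlpIn-TREx cells, stable M3R, doxycycline-inducible RGS4 / Probe or stimulus: carbachol, ECmax concentration / Times: overnight RGS4 induction, 30 min dye load 37 °C, 20 min compound RT / Signal: kinetic calcium fluorescence imaging with Fluo4-AM dye, 2 µM / Measure: Agonist-evoked peak-minus-minimum fluorescence over baseline, integrated ratio, B score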
# RGS4 inh: RGS4 inhibitors, primary screen, cell-based, HEK293 M3R inducible RGS4, calcium flux; Regulator of G-protein signaling 4 (Homo sapiens), P49798; Fluo-4 calcium flux; active compounds read high; triggered by carbachol at its EC20; B-score at 10 µM; 0.45% of 310,000 active; AID 463165, 2010;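 active = B-score, a plate-corrected calcium signal, over three deviations above library mean, with baseline fluorescence within five deviations of library mean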;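 also: RGS4 expression induced by doxycycline in cells with stable M3 receptor; B-score is computed from the integrated fluorescence ratio over baseline after carbachol; higher B-score means a larger calcium signal and so more RGS4 inhibition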
# Target sequence (P49798 whole entry, looked up): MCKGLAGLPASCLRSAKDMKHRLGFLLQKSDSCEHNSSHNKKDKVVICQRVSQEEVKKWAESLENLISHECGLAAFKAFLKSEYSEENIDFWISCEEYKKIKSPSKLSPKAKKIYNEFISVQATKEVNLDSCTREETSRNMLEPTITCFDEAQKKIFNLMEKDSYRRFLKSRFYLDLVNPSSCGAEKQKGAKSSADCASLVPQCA
# MrgX1 PAM: positive allosteric modulators of MrgX1, primary screen, HEK293 cells, Fluo-4 calcium flux; Mas-related G-protein coupled receptor member X1 (Homo sapiens), Q96LB2; 0.63% of 310,000 active; AID 588675, 2011; FDSS; active compounds read high; B-score at 10 µM;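 active = plate-corrected calcium response at least 3 library SD above typical, normal starting fluorescence, not activating the receptor alone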;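 also: compound read alongside a low EC10 to EC30 dose of BAM8-22 agonist; peak minus trough fluorescence over baseline measured at the second addition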
# Target sequence (Q96LB2 whole entry, looked up): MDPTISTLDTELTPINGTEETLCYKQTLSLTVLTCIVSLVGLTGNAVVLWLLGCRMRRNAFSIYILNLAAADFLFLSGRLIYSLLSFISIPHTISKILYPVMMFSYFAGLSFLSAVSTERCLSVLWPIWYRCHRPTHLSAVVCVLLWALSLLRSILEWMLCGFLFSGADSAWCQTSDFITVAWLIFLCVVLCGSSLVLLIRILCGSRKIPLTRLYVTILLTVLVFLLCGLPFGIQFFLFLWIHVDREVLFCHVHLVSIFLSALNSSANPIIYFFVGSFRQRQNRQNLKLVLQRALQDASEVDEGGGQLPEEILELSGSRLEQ
# MrgX1 ag: agonists of human MrgX1 receptor, primary screen, HEK293 cells, Fluo-4 calcium flux; Mas-related G-protein coupled receptor member X1 (Homo sapiens), Q96LB2; Fluo-4 calcium fluorescence, agonist mode; active compounds read high; 0.44% of 310,000 active; B-score at 10 µM; AID 588627, 2011;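 active = calcium response B-score plate-corrected fluorescence ratio at least 3 library SD, with starting fluorescence B-score inside 5 SD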
#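 Test system: HEK293 cells stably expressing human MrgX1 receptor; Input: fifteen thousand cells per well; Dosing: compound delivered in addition one of three; Schedule: overnight seeding, then 1 h dark dye loading; Technique: Fluo-4 NW calcium fluorescence; Measure: B-scored fluorescence response ratio; Controls: positive and negative controls per plate.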
# MrgX1 antagonist: antagonists of human MrgX1 receptor, primary screen, HEK293 cells, Fluo-4 calcium flux | Mas-related G-protein coupled receptor member X1 (Homo sapiens), Q96LB2 | BAM8-22 antagonism; active compounds read low | B-score at 10 µM | 1.3% of 310,000 active | AID 588676, 2011;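 active = calcium-response B-score plate-corrected more than 3 library SD below zero, starting fluorescence within 5 deviations, no agonist response on first addition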;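 also: peak minus trough fluorescence over baseline after final BAM8-22 challenge near maximal dose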
# RGS4 inh valid: enhanced carbachol calcium response, M3R/RGS4 cells, RGS4 inhibitor project, cell-based, validation screen, HEK293 M3R/RGS4, calcium flux. shares compounds with RGS4 inh. 65% of 1,700 active. AID 492999, 2010. calcium response, % at 10 µM. carbachol calcium Fluo-4 fluorescence; carbachol added at its EC20; 0 = buffer wells, 100 = carbachol control;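 active = duplicate-averaged calcium response above the buffer-only control mean plus 5 SD of those controls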;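 also: integrated fluorescence ratio F max minus min over baseline F0; higher response in RGS4-induced cells means RGS4 inhibition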
# RGS4 uninduced: carbachol calcium response in non-induced M3R cells, confirmation, counter-screen for RGS4 inhibitor project, cell-based, HEK293 M3R; activity (percent), % at 10 µM; 20% of 1,900 active; AID 493000, 2010; carbachol calcium Fluo-4; submaximal (EC20) carbachol stimulus; buffer wells 0%, carbachol control wells 100%; shares compounds with RGS4 inh; call rule not given here;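 also: RGS4 induction absent so cells express M3R without RGS4; higher means more calcium signal and flags a non-specific hit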
# RGS4 inh ctr2: second counter-screen for RGS4 inhibitors: non-induced cells without carbachol; HEK293 M3R/RGS4 non-induced, Fluo-4 calcium, no carbachol; normalised: buffer wells 0%, carbachol wells 100%; calcium response (agonist-mode artifact), % at 10 µM; AID 493001; shares compounds with RGS4 inh; 22% of 1,900 active;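 active = duplicate-averaged calcium rise in uninduced cells above buffer wells' mean plus 5 SD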
# Starred values were filed as active, the others as inactive; i = inactive; / = no result given. Only some compounds are listed: those with a hit (about 3.5% of all), similar ones and a draw of the others.
SMILES,RGS4 pot,RGS4 inh,MrgX1 PAM,MrgX1 ag,MrgX1 antagonist,RGS4 inh valid,RGS4 uninduced,RGS4 inh ctr2
NC(=O)COC(=O)c1c2c(nc3ccccc13)CCCCC2,i,i,i,i,i,/,/,/
CN1C(=O)/C(=C/c2ccccc2OCc2ccccc2)NC1=S,i,i,i,i,i,/,/,/
CCOC(=O)[C@@H]1[C@H]2COc3cc(OC)ccc3[C@@H]2N2C(=O)N(c3cccc(Cl)c3)C(=O)[C@]12C,i,i,i,i,i,i,i,i
CCOc1cccc(-c2c(C(=O)N/N=C/c3sccc3C)nnn2-c2nonc2N)c1,i,i,i,i,i,/,i,i
COc1ccc(NC(=O)CN2CCN(CC(=O)Nc3ccc(OC)cc3)CC2)cc1,i,i,i,i,i,/,/,/
CC(C)CN1CCC(=O)N([C@H](CO)Cc2ccccc2)CC1,i,i,i,i,i,/,/,/
CCOc1ccc(/C(O)=C2/C(=O)C(=O)N(c3nc(C)c(C)s3)C2c2ccco2)cc1 (configuration not stated),i,i,i,i,i,/,i,i
Cc1ccc(S(=O)(=O)Nc2cccc(C(=O)NCc3cccnc3)c2)cc1F,i,i,i,i,i,/,/,/
CC(C)Oc1ccc(C(=O)/C=C2/C(=O)Nc3ccccc32)cc1,i,5.11*,i,i,i,10.5%*,71.5%*,i
Cc1ccc(N2NC(=O)/C(=C\c3cc4c(cc3[N+](=O)[O-])OCO4)C2=O)cc1C,i,25.6*,i,i,i,69.0%*,i,33.5%*
Cc1[nH]n(-c2ncc(-c3ccccc3)s2)c(=O)c1C(c1ccc(Br)cc1)C(C#N)C#N (configuration not stated),i,16.3*,i,i,-6.8*,50.0%*,i,51.0%*
O=C(c1ccco1)N1CCN(c2ncnc3c(-c4ccc(Cl)cc4)nsc23)CC1,i,5.15*,i,i,i,i,i,i
Cc1cc(S(=O)(=O)Nc2ccc3cn[nH]c3c2)c(C)cc1Cl,i,15.3*,i,i,i,30.5%*,i,i
COCCNc1ccc([N+](=O)[O-])cc1C(=O)Nc1cccc(C)n1,i,i,i,i,i,/,/,/
N#CCSc1nc(N)c(C#N)c(C2CCCCC2)c1C#N,i,5.06*,i,i,i,16.0%*,49.5%*,i
O=C1NN(c2ccc(F)c(Cl)c2)C(=O)/C1=C\c1cccc(OC(=O)c2cccs2)c1,i,17.5*,i,26.9*,i,58.0%*,i,14.0%*
Nc1nc(NCc2ccco2)nc(N2CCCCC2)c1[N+](=O)[O-],i,i,i,i,i,/,/,/
COCCCNC(=S)N(CCCN(C)C)Cc1cc2cc3c(cc2[nH]c1=O)OCCO3,i,i,i,i,i,i,i,i
COc1cc(/C=C/C(=O)O)cc(S(=O)(=O)Nc2ccc(F)cc2)c1OC,i,i,i,i,i,/,/,/
COc1ccc(C(=O)N/C(=C\c2cn(S(=O)(=O)N(C)C)c3ccccc23)C(=O)NCCN2CCOCC2)cc1OC,i,i,i,i,i,/,/,/
CC(=O)OCCCNc1cc(Sc2ccc(C)cc2)c2nonc2c1[N+](=O)[O-],i,i,i,i,i,/,/,/
Nc1ncc(-c2ccccc2)c(-c2ccc(O)cc2O)n1,i,i,i,i,i,/,/,/
O=c1c(Cl)c(Cl)cnn1Cc1nnc(-c2ccccc2Br)o1,i,72.2*,/,/,/,142.5%*,42.5%*,i
Cc1ccc(C)c(OCc2cc(C(=O)N3CCc4sccc4C3)no2)c1,i,i,i,i,i,/,/,/
CC1CCN(c2nc(N3CCCCC3)nc(N3CCCCC3)n2)CC1,i,8.69*,i,i,i,43.5%*,55.0%*,i
SMILES,RGS4 pot,RGS4 inh,MrgX1 PAM,MrgX1 ag,MrgX1 antagonist,RGS4 inh valid,RGS4 uninduced,RGS4 inh ctr2
C/C(=N\Nc1ccc(C(=O)O)cc1)c1ccc(Br)cc1,i,4.69*,i,i,i,20.0%*,35.0%*,i
CC(NCc1ccc(OCC(N)=O)cc1)C12CC3CC(CC(C3)C1)C2 (configuration not stated),i,i,i,i,i,/,/,/
O=C(CSc1nnc(SCc2ccccc2Cl)s1)N/N=C/c1c[nH]c2ccccc12,i,6.79*,i,i,i,14.5%*,i,i
N#C/C(=C/c1ccc(N2CCCCC2)o1)C(=O)Nc1ccc2ccccc2c1,i,i,/,/,/,/,/,/
O=C1/C(=C\c2cccc(O)c2O)SC(=S)N1Cc1ccccc1,i,8.44*,i,i,i,18.5%*,i,i
Cc1cccc(N=c2oc3cc(O)ccc3cc2C(N)=O)c1,i,4.71*,i,i,i,6.0%*,i,30.5%*
COc1ccc(/C=C2\CCCC(C(=O)C(F)(F)F)=C2O)cc1,i,i,i,i,i,/,/,/
Cc1onc(-c2ccccc2Cl)c1C(=O)N1CCN(c2ccc(F)cc2)CC1,i,i,i,i,i,/,/,/
CN1CCN(CC/C=C2/c3ccccc3Sc3ccc(S(=O)(=O)N(C)C)cc32)CC1,i,i,i,i,i,/,/,/
O=c1[nH]nc(-c2ccc(F)cc2)cc1Cc1ccc(F)cc1,i,i,i,i,i,/,i,i
C=C1C(=O)O[C@@H]2C[C@@H](C)[C@@H]3C=CC(=O)[C@@]3(C)[C@@H](OC(C)=O)[C@H]12,i,7.64*,i,33.5*,i,21.5%*,i,11.0%*
S=C(Nc1cccc(Cl)c1)NC1CC2CCCC(C1)N2C1CCCC1 (configuration not stated),i,i,i,i,i,/,/,/
CCCCC1=CC2=C(c3ccco3)C(=O)C(C)(OC(=O)c3ccc(OC)cc3)C(=O)C2=CN1C1CCCCC1 (configuration not stated),i,i,i,i,i,i,i,i

# Assay outcomes deposited in PubChem BioAssay by Johns Hopkins Ion Channel Center.
